These results are taken from ChEMBL document CHEMBL2321672, “Discovery of biphenylacetamide-derived inhibitors of BACE1 using de novo structure-based molecular design” (J Med Chem, 2013).

Activity calls are given as the source filed them. The calls are words filed in the database; no cut-off is given here.

For one data set, the species on record is Homo sapiens. The data set can be described thus: Selectivity ratio of IC50 for recombinant BACE2 (unknown origin) to IC50 of recombinant BACE1 (unknown origin).
The nature of data set [1]: Cytotoxicity against HEK293 cells assessed as cell viability at 100 uM after 24 hrs by MTT assay relative to control. It is filed as cell-based. Particulars: human, read-out: Activity. The essentials: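 MTT viability read-out on mammalian cells after 24-hour exposure to 100 µM compound; viable cells expressed as percentage remaining relative to control; mean ± SEM, n ≥ 3.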
For orientation: Tetrazolium dyes change colour on reduction, which living cells bring about.

The next data set concerns the target T1, Beta-secretase 2 (Homo sapiens, UniProt Q9Y5Z0).
T1 sequence (Q9Y5Z0 whole entry): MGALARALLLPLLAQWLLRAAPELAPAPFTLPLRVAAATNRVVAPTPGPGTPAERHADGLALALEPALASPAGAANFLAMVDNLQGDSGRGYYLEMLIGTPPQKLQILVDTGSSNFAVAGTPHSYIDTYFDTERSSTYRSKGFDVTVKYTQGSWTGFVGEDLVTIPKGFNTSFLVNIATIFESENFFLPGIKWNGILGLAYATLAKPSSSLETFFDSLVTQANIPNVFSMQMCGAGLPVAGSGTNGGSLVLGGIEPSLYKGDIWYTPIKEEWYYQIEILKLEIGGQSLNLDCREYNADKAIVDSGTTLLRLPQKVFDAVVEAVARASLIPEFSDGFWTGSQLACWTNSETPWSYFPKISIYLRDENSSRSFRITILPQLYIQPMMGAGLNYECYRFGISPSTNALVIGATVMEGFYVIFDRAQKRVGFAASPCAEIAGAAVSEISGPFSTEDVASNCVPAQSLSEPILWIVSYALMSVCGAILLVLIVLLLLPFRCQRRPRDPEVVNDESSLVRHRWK
The data set can be described thus: Inhibition of recombinant BACE2 (unknown origin) using FAM-SEVNLDAEFK-TAMRA as substrate incubated for 30 mins prior to substrate addition by fluorimetric analysis.

For another data set, the system named is HEK293. The data set can be described thus: Effect on sAPPalpha level in HEK293 cells coexpressing N-terminal […] APP at 100 uM after 24 hrs by Western blotting analysis. The class given is functional, Homo sapiens. In outline:
(§1)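 HEK 293 cells over-expressing BACE1 were exposed to compound at 100 µM for 24 hours. Conditioned media were western blotted for sAPPα and sAPPβ, with sAPPβ detected by antibody 1A9. Levels were compared with control.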

Data set [2] has as its target T2, Beta-secretase 1 (Homo sapiens, UniProt P56817). The data set can be described thus: Inhibition of recombinant BACE1 (unknown origin) using FAM-SEVNLDAEFK-TAMRA as substrate incubated for 30 mins prior to substrate addition by fluorimetric analysis.
Data set [3] deals with T2, Beta-secretase 1. The data set can be described thus: Inhibition of recombinant BACE1 (unknown origin) using FAM-SEVNLDAEFK-TAMRA as substrate at 100 uM incubated for 30 mins prior to substrate addition by fluorimetric analysis relative to control.
For data set [4], the target named is T2, Beta-secretase 1. The data set can be described thus: Inhibition of BACE1 (unknown origin) expressed in HEK293 cells coexpressing N-terminal […] APP assessed as decrease in sAPPbeta level at 100 uM after 24 hrs by Western blotting analysis. The class given is cell-based. In outline: as §1
In general terms: A western blot detects proteins with antibodies after separation by electrophoresis.

The target of data set [5] is T2, Beta-secretase 1. The data set can be described thus: Inhibition of BACE1 (unknown origin) -mediated sAP-APP production expressed in HEK293 cells coexpressing N-terminal […] APP at 100 uM after 24 hrs by spectrophotometric analysis. The class given is cell-based. In outline:
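HEK 293 cells stably expressing BACE1 plus wild-type human APP carrying an N-terminal alkaline phosphatase tag (AP-APP) were incubated with compound. Release of sAP-APP into conditioned media was quantified as alkaline phosphatase activity and expressed as percentage of the matched control.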

T2 sequence (P56817 whole entry): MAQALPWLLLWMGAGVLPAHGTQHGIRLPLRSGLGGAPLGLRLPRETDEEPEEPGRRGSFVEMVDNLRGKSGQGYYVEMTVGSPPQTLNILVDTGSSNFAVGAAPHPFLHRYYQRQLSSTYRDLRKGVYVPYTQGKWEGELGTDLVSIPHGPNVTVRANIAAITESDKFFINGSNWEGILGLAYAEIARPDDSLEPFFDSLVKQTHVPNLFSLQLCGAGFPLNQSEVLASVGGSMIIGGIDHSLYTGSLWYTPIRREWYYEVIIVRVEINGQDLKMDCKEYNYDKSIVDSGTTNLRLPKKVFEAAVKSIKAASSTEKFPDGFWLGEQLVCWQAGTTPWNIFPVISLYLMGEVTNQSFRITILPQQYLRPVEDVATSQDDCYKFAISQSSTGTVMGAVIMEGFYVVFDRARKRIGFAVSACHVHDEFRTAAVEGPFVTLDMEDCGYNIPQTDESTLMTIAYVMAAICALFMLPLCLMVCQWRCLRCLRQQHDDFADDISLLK

Regarding `O=C(Cc1ccc(-c2ccccc2)cc1)NCc1ccc(CN2Cc3ccccc3C2)cc1`, the Ratio IC50 in the data set filed under Homo sapiens turned out to be 2. Moreover, the viability at 24 h, 100 µM in data set [1] worked out at 80%. The IC50 (commonly the concentration at which inhibition is half-maximal) was more than 1000 µM at Beta-secretase 2 and 63.3 µM at Beta-secretase 1 [2] (read-out: IC50). Further, the Activity in the data set on HEK293 is listed as 10%. The inhibition – broadly, the relative decrease from the control value, in per cent – is 70.1% at Beta-secretase 1 [3], 33% on Beta-secretase 1 [4] and 21.7% against Beta-secretase 1 [5].
Regarding `NCc1ccc(CNC(=O)Cc2ccc(-c3cccc(C(F)(F)F)c3)cc2)cc1`, the Ratio IC50 in the data set listed under Homo sapiens is 2. For the same molecule, in data set [1], the viability at 24 h, 100 µM is 46%. For the same molecule, the results for the half-inhibitory concentration (IC50) at Beta-secretase 2 and on Beta-secretase 1 [2] (read-out: IC50) were 319 µM and 58.9 µM, respectively. At Beta-secretase 1 [3], the inhibition turned out to be 60.7%.
For `CC(C)C(C(=O)NCc1ccc(CN)cc1)c1ccc(-c2ccccc2)cc1` (stereo unspecified), the Ratio IC50 in the data set filed under Homo sapiens stood at 2. In addition, in data set [1], the viability at 24 h, 100 µM was 50%. Also, the IC50 came to 100 µM on Beta-secretase 2 and 33.5 µM at Beta-secretase 1 [2] (read-out: IC50). Moreover, the inhibition on Beta-secretase 1 [3] turned out to be 66.1%.
As for `O=C(Cc1ccc(-c2ccccc2)cc1)Nc1ccc(Br)cc1`, at Beta-secretase 1 [3], the inhibition entry was “inactive”.
Turning to `NCc1ccc(CNC(=O)Cc2ccc(-c3ccc(O)cc3)cc2)cc1`, the concentration for half-maximal inhibition (IC50) at Beta-secretase 1 [2] (read-out: IC50) is more than 100 µM. Moreover, on Beta-secretase 1 [3], the inhibition stood at 41.3%.
As to `O=C(Cc1ccc(-c2ccccc2)cc1)NCc1ccccc1`, the viability at 24 h, 100 µM in data set [1] is 93%. Moreover, on Beta-secretase 1 [2], the inhibition result is “inactive”. The inhibition on Beta-secretase 1 [3] was found to be 15.2%.
As to `NCc1ccc(CNC(=O)Cc2ccc(-c3cc(C(F)(F)F)cc(C(F)(F)F)c3)cc2)cc1`, the viability at 24 h, 100 µM in data set [1] turned out to be 8%. For the same molecule, the figures for the IC50 on Beta-secretase 2 and at Beta-secretase 1 [2] (read-out: IC50) were 33.2 µM and 63.9 µM, respectively. The inhibition at Beta-secretase 1 [3] worked out at 80.6%.
`C[C@@H](C(=O)NCc1ccc(CN)cc1)c1ccc(-c2ccccc2)c(F)c1`: the Ratio IC50 in the data set listed under Homo sapiens was found to be 2. Also, in data set [1], the viability at 24 h, 100 µM stood at 18%. For the same molecule, the IC50 at Beta-secretase 2 turned out to be 194 µM; on Beta-secretase 1 [2] (read-out: IC50) it was 85.7 µM. Moreover, the inhibition at Beta-secretase 1 [3] was 55.5%.
With `COc1ccc(NC(=O)Cc2ccc(-c3ccccc3)cc2)cc1`, the inhibition entry at Beta-secretase 1 [3] is “inactive”.
`COc1ccc(CNC(=O)Cc2ccc(-c3ccccc3)cc2)cc1`: the viability at 24 h, 100 µM in data set [1] was 82%. Besides, the inhibition result on Beta-secretase 1 [2] and on Beta-secretase 1 [3] was “inactive” throughout.
On to `O=C(Cc1ccc(-c2ccccc2)cc1)NCc1ccc(CN2CCCC2)cc1`, for which, in data set [1], the viability at 24 h, 100 µM came to 24%. For the same molecule, the IC50 at Beta-secretase 1 [2] (read-out: IC50) is more than 100 µM. The inhibition at Beta-secretase 1 [3] amounted to 24.4%.
For `O=C(Cc1ccc(-c2cccc(C(F)(F)F)c2)cc1)NCc1ccccc1`, the viability at 24 h, 100 µM in data set [1] stood at 27%. Further, the IC50 entry on Beta-secretase 1 [2] was “Not Active”.
For `NCc1ccc(CNC(=O)Cc2ccc(-c3ccccc3)cc2O)cc1`, the viability at 24 h, 100 µM in data set [1] was found to be 18%. Besides, the IC50 on Beta-secretase 1 [2] (read-out: IC50) was more than 100 µM. Further, on Beta-secretase 1 [3], the inhibition is 42.5%.
For `NCc1ccc(CNC(=O)Cc2ccc(-c3ccccc3)c(O)c2)cc1`, in that order: 50%, more than 100 µM and 28.1%.
For `NCc1ccc(CNC(=O)C(Cc2ccccc2)c2ccc(-c3ccccc3)cc2)cc1` (stereo unspecified), the viability at 24 h, 100 µM in data set [1] worked out at 15%. Moreover, the IC50 at Beta-secretase 2 was found to be 21 µM; on Beta-secretase 1 [2] (read-out: IC50), 26.9 µM. The inhibition at Beta-secretase 1 [3] was 102%.
Turning to `NCc1ccc(CNC(=O)Cc2ccc(-c3c(F)c(F)c(F)c(F)c3F)cc2)cc1`, the Ratio IC50 in the data set filed under Homo sapiens is 2. Further, in data set [1], the viability at 24 h, 100 µM is 68%. Moreover, the IC50 at Beta-secretase 2 came out at 246 µM; at Beta-secretase 1 [2] (read-out: IC50) it was 101 µM. Besides, in the data set on HEK293 (Homo sapiens), the outcome was inactive. In addition, the inhibition on Beta-secretase 1 [3] came to 51.8%; against Beta-secretase 1 [5] it was 39.4%. For the same molecule, the inhibition result on Beta-secretase 1 [4] is “Active”.
Regarding `NCc1ccc(CNC(=O)Cc2ccc(-c3ccccc3)cc2)cc1`, the Ratio IC50 in the data set filed under Homo sapiens worked out at 2. Further, the viability at 24 h, 100 µM in data set [1] stood at 42%. Further, the figures for the IC50 on Beta-secretase 2 and on Beta-secretase 1 [2] (read-out: IC50) were more than 1000 µM and 323 µM, respectively. Moreover, the inhibition on Beta-secretase 1 [3] is 35.6%.
Regarding `O=C(Cc1ccc(-c2ccccc2)cc1)NCCc1c[nH]c2ccccc12`, the inhibition entry on Beta-secretase 1 [3] is “inactive”.
Take `O=C(Cc1ccc(-c2c(F)c(F)c(F)c(F)c2F)cc1)NCc1ccccc1`: the viability at 24 h, 100 µM in data set [1] stood at 61%. On Beta-secretase 1 [2], the IC50 entry is on record as “Not Active”.
The matching figures for `O=C(Cc1ccc(-c2cc(C(F)(F)F)cc(C(F)(F)F)c2)cc1)NCc1ccccc1`: 76% and “Not Active”.
In the case of `CCN(CC)Cc1ccc(CNC(=O)Cc2ccc(-c3ccccc3)cc2)cc1`, the viability at 24 h, 100 µM in data set [1] stood at 38%. Besides, the IC50 at Beta-secretase 1 [2] (read-out: IC50) was more than 100 µM. Besides, the inhibition at Beta-secretase 1 [3] is 34.4%.
On to `CC(C(=O)NCc1ccc(CN)cc1)c1ccc(-c2ccccc2)c(F)c1` (stereo unspecified), for which, in the data set listed under Homo sapiens, the Ratio IC50 is 2. In addition, the viability at 24 h, 100 µM in data set [1] was found to be 11%. In addition, the figures for the IC50 on Beta-secretase 2 and on Beta-secretase 1 [2] (read-out: IC50) were 207 µM and 77.1 µM, respectively. The inhibition at Beta-secretase 1 [3] was found to be 51.7%.
Take `CC[N+](CC)(CC)Cc1ccc(CNC(=O)Cc2ccc(-c3ccccc3)cc2)cc1`: the viability at 24 h, 100 µM in data set [1] is 40%. Further, the IC50 at Beta-secretase 1 [2] (read-out: IC50) was more than 100 µM. The inhibition at Beta-secretase 1 [3] was 44.1%.
